Consider four compounds from ChEMBL document CHEMBL5120741, “Small molecule-mediated induction of endoplasmic reticulum stress in cancer cells” (RSC Med Chem, 2021).

Series [1] has as its system HeLa. Kind of series: Cytotoxicity against human HeLa cells assessed as cell viability after 24 hrs by MTT assay. It is filed as functional, cell-based. An outline of the steps: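 HeLa cells from NCCS incubated 24 h with compound across a concentration range (single-point screen at 30 μM); viability read by MTT assay; IC50 from dose-response; significance by two-way ANOVA.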
Background: Tetrazolium assays rely on reduction of a dye to a coloured formazan, in cell work by metabolically active cells.

Series [2] relates to HeLa. Kind of series: Cytotoxicity against human HeLa cells assessed as cell killing at 30 uM after 24 hrs by MTT assay.
Series [3] can be described thus: Drug uptake in endoplasmic reticulum of human HeLa cells at 5 uM measured after 3 and 6 hrs by ER-tarcker dye based laser confocal microscopy. Type of series: ADME, subcellular. An outline of the steps:
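HeLa cells given 5 μM compound (intrinsically green fluorescent) for 3 h and 6 h, ER counterstained with ER-Tracker Red, imaged by confocal laser scanning microscopy; colocalization quantified as Pearson's and Mander's coefficients.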

Series [4] in a line: Induction of ERstress in human HeLa cells assessed as increase in CHOP expression level measured after 24 hrs by confocal microscopic analysis relative to control. Type of series: functional. An outline of the steps:
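After 24 h treatment, HeLa cells probed with anti-CHOP primary antibody (4 h), then Alexa Fluor 594 secondary; nuclei DAPI-stained; confocal imaging, red signal expressed as fold over untreated cells.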

Series [5] is described as follows: Induction of ERstress in human HeLa cells assessed as increase in CHOP expression level measured after 24 hrs by Western blot analysis relative to control. It is filed as functional. Put shortly:
(§1)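 HeLa cells treated 24 h, lysed, proteins separated by gel electrophoresis and immunoblotted for BiP, CHOP, IRE1α, PERK or caspase-12; expression given as fold change over untreated control.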

Series [6] is described as follows: Induction of ERstress in human HeLa cells assessed as increase in IRE1-alpha expression level measured after 24 hrs by Western blot analysis relative to control. It is filed as functional. An outline of the steps:
as §1

Series [7] can be described thus: Induction of ERstress in human HeLa cells assessed as increase in PERK expression level measured after 24 hrs by Western blot analysis relative to control. It is filed as functional. An outline of the steps:
as §1

Series [8] can be described thus: Induction of ERstress in human HeLa cells assessed as increase in BiP expression level measured after 24 hrs by Western blot analysis relative to control. It is filed as functional. Put shortly: as §1
Series [9] can be described thus: Induction of ERstress in human HeLa cells assessed as increase in caspase-12 expression level measured after 24 hrs by Western blot analysis relative to control. It is filed as functional. Put shortly: as §1
On the technique in general: A western blot detects proteins with antibodies after separation by electrophoresis.

For series [10], the system named is HeLa. The experiment in a line: Induction of ERstress in human HeLa cells assessed as increase in lipid level measured after 24 hrs by Oil-red-O staining analysis. It is filed as functional, cell-based. Put shortly:
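Lipid content: HeLa cells exposed 24 h, stained with Oil Red O plus DAPI for nuclei, viewed by confocal microscopy against untreated control.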

Series [11] concerns HeLa. The experiment in a line: Induction of autophagy in human HeLa cells assessed as increase in LC3B level measured after 24 hrs by confocal microscopic analysis relative to control. It is filed as functional. An outline of the steps: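 HeLa cells treated 24 h, fixed in paraformaldehyde, permeabilized with 0.1% Tween-20 buffer, anti-LC3B primary 4 h, Alexa Fluor 488 secondary, DAPI nuclei; confocal imaging, green signal as fold over control.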

The test system of series [12] is HeLa. The experiment in a line: Induction of autophagy in human HeLa cells assessed as increase in beclin level measured after 24 hrs by confocal microscopic analysis relative to control. Type of series: functional. Put shortly: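 Immunofluorescence: HeLa cells treated 24 h, anti-Beclin primary then Alexa Fluor 594 secondary, DAPI counterstain; confocal microscopy, red signal as fold versus untreated control.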

Series [13] has as its system HeLa. Kind of series: Induction of autophagy in human HeLa cells assessed as increase in beclin level measured after 24 hrs by Western blot analysis relative to control. It is filed as functional. Put shortly:
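Western blot: HeLa cells treated 24 h, lysed, proteins resolved by gel electrophoresis and probed for Beclin; fold change versus untreated cells.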

For series [14], the system named is HeLa. Kind of series: Induction of autophagy in human HeLa cells assessed as increase in LC3-1 level measured after 24 hrs by Western blot analysis relative to control. Type of series: functional. Put shortly:
(§2)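 HeLa cells (NCCS) exposed to compound for 24 h, then lysed; cellular proteins resolved by gel electrophoresis and immunoblotted for LC3-I, LC3-II and Beclin. Band levels expressed as fold change versus untreated control cells. The LC3-I/LC3-II ratio is taken from the same blots and also expressed as fold over control.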

For series [15], the system named is HeLa. Kind of series: Induction of autophagy in human HeLa cells assessed as increase in LC3-II level measured after 24 hrs by Western blot analysis relative to control. Type of series: functional. An outline of the steps:
as §2

The subject of series [16] is HeLa. Kind of series: Induction of autophagy in human HeLa cells assessed as increase in LC3-I/LC3-II ratio level measured after 24 hrs by Western blot analysis relative to control. Type of series: functional. An outline of the steps:
as §2

Series [17] concerns HeLa. Kind of series: Induction of apoptosis in human HeLa cells assessed as increase in early apoptotic cells level measured after 24 hrs by annexin-V-PI staining based flow cytometry (reference value: 1.26%). It is filed as functional. Put shortly:
(§3)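 Apoptosis by flow cytometry: HeLa cells treated 24 h alone or with 50 μM chloroquine, stained with Annexin V-FITC and propidium iodide; early and late apoptotic fractions reported as % cells.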

Series [18] deals with HeLa. The experiment in a line: Induction of apoptosis in human HeLa cells assessed as increase in late apoptotic cells level measured after 24 hrs by annexin-V-PI staining based flow cytometry (reference value: 0.08%). Type of series: functional. An outline of the steps: as §3
Series [19] concerns HeLa. Kind of series: Induction of apoptosis in human HeLa cells assessed as increase in early apoptotic cells level measured after 24 hrs in presence of 50 uM of chloroquine by annexin-V-PI staining based flow cytometry (reference value: 1.26%). Type of series: functional. Put shortly:
as §3

The subject of series [20] is HeLa. Kind of series: Induction of apoptosis in human HeLa cells assessed as increase in late apoptotic cells level measured after 24 hrs in presence of 50 uM of chloroquine by annexin-V-PI staining based flow cytometry (reference value: 0.08%). Type of series: functional. An outline of the steps: as §3

The source made the active and inactive calls. The calls are words filed in the database; no cut-off is given here.

Regarding `O=S(=O)(N/N=C/c1c[nH]c2cc(Br)ccc12)c1ccc(Cl)cc1`, in series [1], the half-inhibitory concentration (IC50) (as a rule, the concentration that gives 50% inhibition) came out at 18 µM. Also, the cell killing at 30 µM in series [2] is greater than 60%.
For `COc1ccc(S(=O)(=O)N/N=C/c2c[nH]c3cc(Br)ccc23)cc1`, the IC50 in [1] stood at 19 µM. In addition, the cell killing at 30 µM in series [2] was greater than 60%.
Take `CN(C)c1cccc2c(S(=O)(=O)N/N=C/c3c[nH]c4cc(Br)ccc34)cccc12`: in [1], the IC50 amounted to 9 µM. In series [3], the Drug uptake result is recorded as “Active”. Also, the “fold change (FC)” value in [4] is given as 1.7; in series [5] it was 1.6; in series [6], 1.8; in series [7] it was 1.6; in series [8], 1.6; in [9], 1.4. The “fold change (FC)” value in [11] is recorded as 5; in series [12], 8; in series [13], 2; in series [14] it was 2.6; in series [15], 10; in [16], 3.8. In addition, in [10], the result was Active. For the same compound, the Activity in [17] is 64.6%; in series [18], 17.8%; in [19], 28.6%; in series [20] it was 62%. The cell killing at 30 µM in series [2] was greater than 60%.
Take `O=S(=O)(N/N=C/c1c[nH]c2cc(Br)ccc12)c1ccc(Br)cc1`: in [1], the IC50 came out at 16 µM. For the same compound, the outcome in [10] and in [11] was Active. The cell killing at 30 µM in series [2] is greater than 60%.
